Fold change (FC) and Activity data for one compound are collected here from ChEMBL document CHEMBL4680118, “Cerpegin-derived furo[3,4-c]pyridine-3,4(1H,5H)-diones enhance cellular response to interferons by de novo pyrimidine biosynthesis inhibition” (Eur J Med Chem, 2020).

Common to all, as to type: cell-based
In test [1] the target is T1, Dihydroorotate dehydrogenase (quinone), mitochondrial (Homo sapiens, UniProt Q02127). Kind of test: Inhibition of DHODH in human HEK293 cells transfected with ISRE-luciferase reporter gene assessed as increase in 125 IU/ml IFN-alpha stimulated […] mRNA expression at 80 uM measured after 16 hrs by RT-qPCR analysis relative to control. The procedure, abridged:
(§1)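 ISRE-Luc HEK cells co-treated with increasing IFN-α concentrations and DMSO or compound (80 µM) for 16 h. Total RNA extracted from 2×10^5 cells with DNase step; qPCR 35 cycles. CT values normalized to RPL13A and unstimulated controls (2^-ΔΔCT), expressed as fold change versus DMSO alone. Three independent experiments; two-way ANOVA with Bonferroni.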
(In a reporter assay the amount or activity of a reporter protein is the signal.)

Test [2] has as its target T1, Dihydroorotate dehydrogenase (quinone), mitochondrial. Nature of the test: Inhibition of DHODH in human HEK293 cells transfected with ISRE-luciferase reporter gene assessed as increase in 30 IU/ml IFN-alpha stimulated […] mRNA expression at 80 uM measured after 16 hrs by RT-qPCR analysis relative to control. The procedure, abridged:
as §1

For test [3] the target is unchanged. Nature of the test: Inhibition of DHODH in human HEK293 cells transfected with ISRE-luciferase reporter gene assessed as increase in 60 IU/ml IFN-alpha stimulated MX2 mRNA expression at 80 uM measured after 16 hrs by RT-qPCR analysis relative to control. The procedure, abridged: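 HEK-293 ISRE-Luc cells (DMEM, 10% FCS, 37°C, 5% CO2) were given increasing IFN-α doses together with DMSO or compound at 80 μM, then harvested at 16 h. RNA was extracted from 2×10^5 cells with DNase treatment. Transcripts were run by qPCR for 35 cycles and normalized to RPL13A and to unstimulated controls by 2^-ΔΔCT. Values are fold change versus DMSO; three independent experiments; two-way ANOVA with Bonferroni.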

Test [4] has the same target. Nature of the test: Inhibition of DHODH in human HEK293 cells transfected with ISRE-luciferase reporter gene assessed as increase in 60 IU/ml IFN-alpha stimulated DDX58 mRNA expression at 80 uM measured after 16 hrs by RT-qPCR analysis relative to control. The procedure, abridged: as §1
Test [5] shares this target. Nature of the test: Inhibition of DHODH in human HEK293 cells assessed as increase in gammaH2AX phosphorylation measured after 24 hrs by immunostaining based flow cytometry. The procedure, abridged: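 Cells treated 24 h with compound (80 µM), harvested, trypsinized, fixed 30 min in 4% PFA, permeabilized 5 min. Stained with anti-γH2AX mouse monoclonal (1/400) or isotype control, 45 min at 4°C, then Alexa Fluor 488 anti-mouse secondary (1/500) 45 min at 4°C. Analysed by flow cytometry; means ± SD of three independent experiments.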

Test [6] has the same target. Nature of the test: Inhibition of DHODH in human HEK293 cells transfected with ISRE-luciferase reporter gene assessed as increase in 30 IU/ml IFN-alpha stimulated PKR mRNA expression at 80 uM measured after 16 hrs by RT-qPCR analysis relative to control. The procedure, abridged: as §1
The target is the same in test [7]. Kind of test: Inhibition of DHODH in human HEK293 cells transfected with ISRE-luciferase reporter gene assessed as increase in 250 IU/ml IFN-alpha stimulated IFIT1 mRNA expression at 80 uM measured after 16 hrs by RT-qPCR analysis relative to control. The procedure, abridged:
as §1

Test [8] has the same target. Kind of test: Inhibition of DHODH in human HEK-293 cells transfected with ISRE-luciferase reporter gene assessed as increase in 150 IU/ml IFN-alpha mediated cellular response at 80 uM in presence of PF477736 CHK1 inhibitor measured after 24 hrs by luciferase reporter gene assay. Particulars: HEK293. The procedure, abridged:
(§2)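 ISRE-Luc HEK-293 cells given IFN-α (150 IU/ml) alone or with test compound (80 µM), with or without the MRE11 inhibitor mirin, ATR inhibitor AZD6738, CHK1 inhibitor PF477736 or P300/CBP inhibitor C636. Firefly luciferase read 24 h later, normalized to IFN-α alone. Means ± SD of at least three independent experiments.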

For test [9] the target is unchanged. Nature of the test: Inhibition of DHODH in human HEK293 cells assessed as increase in 250 IU/ml IFN-alpha stimulated DDX58 mRNA expression at 80 uM measured after 16 hrs by RT-qPCR analysis relative to control. The procedure, abridged:
as §1

The target is the same in test [10]. Nature of the test: Inhibition of DHODH in human HEK293 cells transfected with ISRE-luciferase reporter gene assessed as increase in 125 IU/ml IFN-alpha stimulated IFIT3 mRNA expression at 80 uM measured after 16 hrs by RT-qPCR analysis relative to control. The procedure, abridged:
as §1

The target is the same in test [11]. Kind of test: Inhibition of DHODH in human HEK-293 cells transfected with ISRE-luciferase reporter gene assessed as increase in 150 IU/ml IFN-alpha mediated cellular response at 80 uM in presence of mirin measured after 24 hrs by luciferase reporter gene assay. The note with it: HEK293. The procedure, abridged:
as §2

For test [12] the target is unchanged. Kind of test: Inhibition of DHODH in human HEK293 cells transfected with ISRE-luciferase reporter gene assessed as increase in 30 IU/ml IFN-alpha stimulated IFIT5 mRNA expression at 80 uM measured after 16 hrs by RT-qPCR analysis relative to control. The procedure, abridged:
as §1

Test [13] shares this target. Nature of the test: Inhibition of DHODH in human HEK293 cells assessed as increase in 250 IU/ml IFN-alpha stimulated ISG15 mRNA expression at 80 uM measured after 16 hrs by RT-qPCR analysis relative to control. The procedure, abridged: as §1
(In qPCR the cycle at which signal appears reflects the starting amount.)

For test [14] the target is unchanged. Kind of test: Inhibition of DHODH in human HEK-293 cells transfected with ISRE-luciferase reporter gene assessed as increase in 150 IU/ml IFN-alpha mediated cellular response at 80 uM in presence of AZD6738 ATR inhibitor measured after 24 hrs by luciferase reporter gene assay. The note with it: HEK293. The procedure, abridged:
as §2

Test [15] shares this target. Kind of test: Inhibition of DHODH in human HEK293 cells transfected with ISRE-luciferase reporter gene assessed as increase in 250 IU/ml IFN-alpha stimulated PKR mRNA expression at 80 uM measured after 16 hrs by RT-qPCR analysis relative to control. The procedure, abridged:
as §1

Test [16] shares this target. Nature of the test: Inhibition of DHODH in human HEK293 cells transfected with ISRE-luciferase reporter gene assessed as increase in 250 IU/ml IFN-alpha stimulated […] mRNA expression at 80 uM measured after 16 hrs by RT-qPCR analysis relative to control. The procedure, abridged: as §1
For test [17] the target is unchanged. Kind of test: Inhibition of DHODH in human HEK293 cells transfected with ISRE-luciferase reporter gene assessed as increase in 125 IU/ml IFN-alpha stimulated IFIT2 mRNA expression at 80 uM measured after 16 hrs by RT-qPCR analysis relative to control. The procedure, abridged:
as §1

The target is the same in test [18]. Kind of test: Inhibition of DHODH in human HEK293 cells assessed as effect on intracellular purine level measured after 24 hrs by HPLC coupled spectrophotometry. The procedure, abridged: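 HEK-293 cells plated at 1×10^6 per well, treated 24 h later with compound (80 µM final) or DMSO for 24 h. Pellets deproteinized with 6% perchloric acid, neutralized with Na2CO3, analysed by C18 HPLC at 45°C with ion-pair phosphate/MeOH gradient, detected at 254 nm against reference nucleoside calibration curves. Normalized to viable cell number and DMSO controls.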

Test [19] shares this target. Nature of the test: Inhibition of DHODH in human HEK293 cells transfected with ISRE-luciferase reporter gene assessed as increase in 30 IU/ml IFN-alpha stimulated ISG15 mRNA expression at 80 uM measured after 16 hrs by RT-qPCR analysis relative to control. The procedure, abridged:
as §1

The source made the active and inactive calls. No cut-off for these calls is given here.

T1 sequence (Q02127 whole entry): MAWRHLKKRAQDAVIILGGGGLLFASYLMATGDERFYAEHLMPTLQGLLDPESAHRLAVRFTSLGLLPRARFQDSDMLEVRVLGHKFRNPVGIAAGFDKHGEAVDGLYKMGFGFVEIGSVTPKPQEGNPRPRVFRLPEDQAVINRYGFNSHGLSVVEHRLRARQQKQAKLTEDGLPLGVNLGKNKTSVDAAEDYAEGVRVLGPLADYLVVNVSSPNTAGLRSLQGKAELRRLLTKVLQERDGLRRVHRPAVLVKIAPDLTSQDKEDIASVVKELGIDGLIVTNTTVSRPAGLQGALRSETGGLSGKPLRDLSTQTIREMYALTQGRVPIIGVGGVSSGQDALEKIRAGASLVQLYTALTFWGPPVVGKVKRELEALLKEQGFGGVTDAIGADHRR

On to `O=C1OC2(CCCCC2)c2ccn(C3CC3)c(=O)c21`, for which the fold change (FC) is 117 in test [1]; 44 in test [2]; 13 in test [3]; 23 in [4]; 2 in test [6]; 145 in test [7]. Also, the fold change (FC) in test [9] amounted to 38; in test [10], 99; in test [12] it was 3; in test [13] it was 226; in test [15], 4; in test [16], 143. Further, the figures for the fold change (FC) in test [17] and in [19] were 112 and 21, respectively. Besides, the outcome in [5] was Active. Moreover, the result in test [8], in [11], in test [14] and in [18] was inactive.
